Series [1] is described as follows: Cytotoxicity against mock-infected BHK21 cells after 48 to 96 hrs by MTT assay. It counts as functional. The conditions noted are these: Mesocricetus auratus, BHK-21. The gist of the method:
(§1)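 Mock-infected MDBK (6 × 10^5 cells/mL; MEM-E, 10% horse serum, 1 mM pyruvate) or BHK (1 × 10^6 cells/mL; MEM-E, 10% FBS) cells were incubated at 37 °C, 5% CO2 with serial dilutions from 100 µM, 1:5. Viability by MTT after 48–96 h. CC50 from linear regression against untreated controls.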
Background: Tetrazolium dyes change colour on reduction, which living cells bring about.

The subject of series [2] is Bovine viral diarrhea virus 1. The series can be described thus: Antiviral activity against Bovine viral diarrhea virus infected in MDBK cells assessed as inhibition of virus-induced cytopathogenicity after 3 to 4 days by MTT assay. It counts as functional, organism-based. The settings on record: Bovine viral diarrhea virus isolates and strains. (In general: Cytopathic effects are the visible damage that an infection or toxin causes in cultured cells.)

The next series relates to Coxsackievirus B5. Put plainly: Antiviral activity against Coxsackievirus B5 infected in african green monkey Vero 76 cells assessed as reduction in plaque number after 3 days by plaque reduction assay. It counts as functional, organism-based. The conditions noted are these: Enterovirus B, 72 h. In general terms: In a plaque reduction assay, fewer plaques than in the control indicate reduced infectivity or spread.

The test system of the next series is Reovirus sp. The series can be described thus: Antiviral activity against Reovirus type-1 infected in BHK21 cells assessed as inhibition of virus-induced cytopathogenicity after 3 to 4 days by MTT assay. It counts as functional, organism-based. The conditions noted are these: BHK-21.
Series [3] can be described thus: Cytotoxicity against mock-infected african green monkey Vero 76 cells after 48 to 96 hrs by MTT assay. It counts as cell-based. The conditions noted are these: chlorocebus sabaeus, mock-infected Vero 76 cells.
Series [4] is described as follows: Cytotoxicity against mock-infected human MT4 cells after 96 hrs by MTT assay. It counts as cell-based. Put shortly:
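Exponentially growing MT-4 cells were seeded at 1 × 10^5 cells/mL in RPMI-1640 with 10% FBS and held at 37 °C, 5% CO2 with serial compound dilutions. Viability was read by MTT after 96 h. CC50 from linear regression against untreated controls.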

The subject of a further series is Human alphaherpesvirus 1. Put plainly: Antiviral activity against HSV1 infected in african green monkey Vero 76 cells assessed as reduction in plaque number after 3 days by plaque reduction assay. It counts as functional, organism-based. The settings on record: Human alphaherpesvirus 1, Vero, 72 h.
Series [5] concerns Human immunodeficiency virus 1. Put plainly: Antiviral activity against HIV1 infected in human MT4 cells assessed as inhibition of virus-induced cytopathogenicity after 4 days by MTT assay. It counts as functional, organism-based. The conditions noted are these: Human immunodeficiency virus 1, MT4, 96 h. The gist of the method: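 MT-4 cells (1 × 10^4/well in RPMI) were infected acutely with HIV-1 IIIB, 100 CCID50 (m.o.i. 0.01), with serial dilutions from 100 µM, 1:5. After 4 days at 37 °C, protection from virus-induced cytopathogenicity was read by MTT. EC50 came from linear regression against untreated controls.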

Another series concerns Poliovirus 1. Put plainly: Antiviral activity against Poliovirus type 1 Sabin strain infected in african green monkey Vero 76 cells assessed as reduction in plaque number after 2 days by plaque reduction assay. The conditions noted are these: Enterovirus C, 48 h. It counts as functional, organism-based.
Series [6] relates to Vesicular stomatitis virus. Put plainly: Antiviral activity against Vesicular stomatitis virus infected in african green monkey Vero 76 cells assessed as reduction in plaque number after 2 days by plaque reduction assay. It counts as functional, organism-based. The settings on record: 48 h.
For the next series, the system named is Yellow fever virus. Put plainly: Antiviral activity against Yellow fever virus infected in BHK21 cells assessed as inhibition of virus-induced cytopathogenicity after 3 to 4 days by MTT assay. It counts as functional, organism-based. The settings on record: BHK-21.
Series [7] relates to Respiratory syncytial virus. Put plainly: Antiviral activity against Respiratory syncytial virus infected in african green monkey Vero 76 cells assessed as reduction in plaque number after 5 days by plaque reduction assay. It counts as functional, organism-based. The conditions noted are these: human respiratory syncytial virus, 120 h.
The subject of a further series is Vaccinia virus. Put plainly: Antiviral activity against Vaccinia Virus infected in african green monkey Vero 76 cells assessed as reduction in plaque number after 3 days by plaque reduction assay. It counts as functional, organism-based. The settings on record: Orthopoxvirus vaccinia, 72 h.
A short description of series [8]: Cytotoxicity against mock-infected MDBK cells after 48 to 96 hrs by MTT assay. It counts as cell-based, Bos taurus. The settings on record: cattle. Put shortly:
as §1

Structures are written as SMILES. Some results are limits rather than exact numbers.

The source of these data is ChEMBL document CHEMBL3351523 (Bioorg Med Chem, 2014).

By CC50 is commonly meant the concentration giving 50% cytotoxicity. A word on the EC50: it is the concentration needed to bring the measured effect to its halfway point.

`COc1ccc2c(c1)nnn1c3cc(Cl)c(Cl)cc3nc21`: the CC50 in [1], in series [3] and in series [8] was greater than 100 µM in each case. Also, the EC50 (in series [2]; with Coxsackievirus B5; in the series on Reovirus sp.; in the series on Human alphaherpesvirus 1; in series [5]; with Poliovirus 1) was greater than 100 µM in each case. Also, the EC50 (in series [6]; in the series on Yellow fever virus; in series [7]; in the series with Vaccinia virus) was greater than 100 µM each time. Moreover, the CC50 at 96 h in series [4] is greater than 100 µM.
For the compound `COc1ccc(-c2nc3cc(Cl)ccc3n2[C@@H]2CCCN3CCCC[C@H]23)cc1`, the CC50 in series [1], in series [3] and in [8] was greater than 100 µM each time. The EC50 (in [2]; with Coxsackievirus B5; in the series with Reovirus sp.; in the series on Human alphaherpesvirus 1; in series [5]; in the series on Poliovirus 1) was greater than 100 µM each time. The EC50 (in series [6]; in the series with Yellow fever virus; in [7]; in the series on Vaccinia virus) was greater than 100 µM in each case. In series [4], the CC50 at 96 h is greater than 100 µM.
With `c1ccc2[nH]c(CCCC3NCC4CC3CN3CCCCC43)nc2c1` (stereo not drawn), the CC50 in series [1], in [3] and in series [8] was greater than 100 µM each time. For the same compound, the EC50 was 94 µM in [2]; greater than 100 µM in the series on Coxsackievirus B5; greater than 100 µM with Reovirus sp.; greater than 100 µM in the series with Human alphaherpesvirus 1; greater than 100 µM in series [5]; greater than 100 µM in the series with Poliovirus 1. Moreover, the EC50 in series [6] was greater than 100 µM; in the series on Yellow fever virus it was 87 µM; in series [7] it was greater than 100 µM; in the series on Vaccinia virus, greater than 100 µM. Besides, in series [4], the CC50 at 96 h was greater than 100 µM.
As for `FC(F)(F)c1ccc2c(c1)nc(CC1=CCCC1)n2C[C@@H]1CCCN2CCCC[C@H]12`, the CC50 in [1] was 30 µM; in series [3], greater than 100 µM; in series [8] it was 50 µM. Also, the EC50 is greater than 100 µM in series [2]; greater than 100 µM with Coxsackievirus B5; greater than 100 µM in the series on Reovirus sp.; 30 µM in the series on Human alphaherpesvirus 1; greater than 100 µM in series [5]; greater than 100 µM in the series on Poliovirus 1. For the same compound, the EC50 (in series [6]; in the series on Yellow fever virus; in series [7]; with Vaccinia virus) was greater than 100 µM throughout. This compound registered a CC50 at 96 h in series [4] of 5 µM.
On to `Clc1ccc2[nH]c(CCCC3NCC4CC3CN3CCCCC43)nc2c1` (stereo not drawn), for which the CC50 turned out to be 18 µM in series [1], 59 µM in series [3] and 56 µM in series [8]. The concentration for a half-maximal effect (EC50) (in [2]; with Coxsackievirus B5; with Reovirus sp.; in the series with Human alphaherpesvirus 1; in series [5]; in the series on Poliovirus 1) was greater than 100 µM each time. The EC50 (in series [6]; in the series with Yellow fever virus; in series [7]; in the series with Vaccinia virus) was greater than 100 µM in each case. This compound showed a CC50 at 96 h in [4] of 51 µM.
Consider `c1ccc2[nH]c(C[C@@H]3CCCN4CCCC[C@H]34)nc2c1`, for which the CC50 in [1] was 78 µM; in series [3], greater than 100 µM; in series [8], greater than 100 µM. Further, the EC50 in [2] was 34 µM; with Coxsackievirus B5, greater than 100 µM; in the series with Reovirus sp. it was greater than 100 µM; in the series on Human alphaherpesvirus 1 it was greater than 100 µM; in [5], greater than 100 µM; in the series with Poliovirus 1, greater than 100 µM. Besides, the 50% effective concentration (EC50) (in series [6]; in the series on Yellow fever virus; in [7]; with Vaccinia virus) was greater than 100 µM in each case. Moreover, the CC50 at 96 h in series [4] is 17 µM.
Regarding `CC(=O)Nc1ccc(Cc2nc3ccccc3[nH]2)cc1`, the CC50 in series [1], in series [3] and in series [8] was greater than 100 µM each time. The EC50 (in series [2]; in the series on Coxsackievirus B5; in the series with Reovirus sp.; in the series with Human alphaherpesvirus 1; in series [5]; with Poliovirus 1) was greater than 100 µM each time. For the same compound, the EC50 (in [6]; in the series on Yellow fever virus; in series [7]; with Vaccinia virus) was greater than 100 µM each time. The compound further displayed a CC50 at 96 h in series [4] greater than 100 µM.
Regarding `Clc1ccc2[nH]c(CCCC3NCC4CNCC3C4)nc2c1` (stereo not drawn), the CC50 in series [1], in [3] and in series [8] was greater than 100 µM throughout. The EC50 (in [2]; with Coxsackievirus B5; with Reovirus sp.; with Human alphaherpesvirus 1; in series [5]; with Poliovirus 1) was greater than 100 µM each time. Also, the EC50 in [6] is greater than 100 µM; in the series with Yellow fever virus, 25 µM; in series [7], greater than 100 µM; with Vaccinia virus, greater than 100 µM. In addition, the CC50 at 96 h in series [4] is greater than 100 µM.
On to `COc1ccc(Cc2nc3cc(C(F)(F)F)ccc3n2C[C@H]2CCCN3CCCC[C@H]23)cc1`, for which the CC50 in series [1], in series [3] and in series [8] was greater than 100 µM each time. Besides, the EC50 (in [2]; in the series with Coxsackievirus B5; in the series on Reovirus sp.; with Human alphaherpesvirus 1; in series [5]; in the series with Poliovirus 1) was greater than 100 µM each time. Further, the EC50 (in series [6]; with Yellow fever virus; in [7]; in the series with Vaccinia virus) was greater than 100 µM in each case. The same compound yielded a CC50 at 96 h in series [4] of no less than 100 µM.
Take `Clc1ccc2[nH]c(C[C@@H]3CCCN4CCCC[C@H]34)nc2c1`: the results for the CC50 in series [1], in series [3] and in [8] were 52 µM, greater than 100 µM and 77 µM, respectively. Also, the EC50 is 17 µM in series [2]; greater than 100 µM in the series with Coxsackievirus B5; greater than 100 µM in the series with Reovirus sp.; greater than 100 µM in the series on Human alphaherpesvirus 1; greater than 100 µM in [5]; greater than 100 µM in the series with Poliovirus 1. Moreover, the EC50 (in series [6]; in the series with Yellow fever virus; in series [7]; in the series on Vaccinia virus) was greater than 100 µM each time. Moreover, the CC50 at 96 h in [4] is 53 µM.
As to `Clc1ccc(Cc2nc3cc(Cl)c(Cl)cc3[nH]2)cc1Cl`, the results for the CC50 in series [1], in series [3] and in series [8] were greater than 100 µM, 70 µM and greater than 100 µM, respectively. For the same compound, the EC50 (in [2]; in the series with Coxsackievirus B5; in the series on Reovirus sp.; in the series with Human alphaherpesvirus 1; in [5]; with Poliovirus 1) was greater than 100 µM in each case. Also, the EC50 (in [6]; in the series with Yellow fever virus; in series [7]; with Vaccinia virus) was greater than 100 µM in each case. The compound further came in with a CC50 at 96 h in series [4] greater than 100 µM.
As for `c1ccc2[nH]c(CCCC3NCC4CNCC3C4)nc2c1` (stereo not drawn), the CC50 in [1], in [3] and in series [8] was greater than 100 µM throughout. In addition, the EC50 (in series [2]; in the series with Coxsackievirus B5; with Reovirus sp.; in the series on Human alphaherpesvirus 1; in [5]; with Poliovirus 1) was greater than 100 µM in each case. The EC50 (in series [6]; in the series with Yellow fever virus; in series [7]; in the series with Vaccinia virus) was greater than 100 µM throughout. Moreover, in [4], the CC50 at 96 h was greater than 100 µM.
